# Measured values: ChEMBL document CHEMBL1146242, “Synthesis and antibacterial activity of novel oxazolidinones with methylene oxygen- and methylene sulfur-linked substituents at C5-position” (2007)
# Assays:
# Assay type in all cases: functional
# [1] = tested on: Staphylococcus aureus; assay: Antimicrobial activity against Staphylococcus aureus 15187 by agar dilution method
# In short: (§1)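 NCCLS agar dilution MIC in Mueller Hinton agar. Compounds were made up as 1 mg/mL DMSO stocks and serially diluted 2-fold into molten agar, final range 16 to 0.015. Direct colony suspensions in saline were set to 0.5 McFarland, diluted 10-fold, and spotted with a replicator. Plates were incubated in ambient air at 35 °C for 18–24 h.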
# [2] = tested on: Staphylococcus aureus; assay: Antimicrobial activity against methicillin-resistant Staphylococcus aureus 562 by agar dilution method; in short: as §1
# [3] = tested on: Staphylococcus aureus; assay: Antimicrobial activity against methicillin-resistant Staphylococcus aureus 33 by agar dilution method; in short: as §1
# [4] = tested on: Enterococcus faecalis; assay: Antimicrobial activity against Enterococcus faecalis ATCC 29212 by agar dilution method
# In short: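 Compounds were stocked at 1 mg/mL in DMSO. Direct colony suspensions in saline were set to 0.5 McFarland, diluted 10-fold and applied with a replicator. Plates were incubated in ambient air at 35 °C for 18–24 h.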
# [5] = tested on: Enterococcus faecium; assay: Antimicrobial activity against vancomycin-resistant Enterococcus faecium 6A by agar dilution method; in short: as §1
# [6] = tested on: Streptococcus pyogenes; assay: Antimicrobial activity against Streptococcus pyogenes ATCC 19615 by agar dilution method
# [7] = tested on: Streptococcus pneumoniae; assay: Antimicrobial activity against Streptococcus pneumoniae ATCC 6303 by agar dilution method
# In short: (§2)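 NCCLS agar dilution with serial 2-fold drug dilutions in Mueller Hinton agar, 16–0.015 µg/mL final. Drug stocks were 1 mg/mL in DMSO. The inoculum was a 0.5 McFarland saline colony suspension diluted 10-fold and replicator-spotted. As fastidious organisms, plates were incubated in 5% CO₂ at 35 °C for 18–24 h.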
# [8] = tested on: Moraxella catarrhalis; assay: Antimicrobial activity against Moraxella catarrhalis M2 by agar dilution method
# In short: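 MIC was read by NCCLS agar dilution using doubling dilutions in Mueller Hinton agar, 16–0.015 µg/mL final, from 1 mg/mL DMSO stocks. Colonies were suspended in saline to 0.5 McFarland, diluted 10-fold and transferred with a replicator. Plates were incubated at 35 °C for 18–24 h.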
# [9] = tested on: Haemophilus influenzae; assay: Antimicrobial activity against Haemophilus influenzae ATCC 49247 by agar dilution method; in short: as §2
# [10] = tested on: Staphylococcus aureus; assay: Antimicrobial activity against Staphylococcus aureus ATCC 25923 by agar dilution method; in short: as §1
SMILES,MIC [1] [µg/mL],MIC [2] [µg/mL],MIC [3] [µg/mL],MIC [4] [µg/mL],MIC [5] [µg/mL],MIC [6] [µg/mL],MIC [7] [µg/mL],MIC [8] [µg/mL],MIC [9] [µg/mL],MIC [10] [µg/mL]
CC(=O)NC[C@H]1CN(c2ccc(N3CCN(c4ccc([N+](=O)[O-])s4)CC3)c(F)c2)C(=O)O1,0.25,0.25,0.25,0.25,0.25,0.125,0.125,0.25,8,0.25
O=C1O[C@@H](CO)CN1c1ccc(N2CCN(c3ccc([N+](=O)[O-])s3)CC2)c(F)c1,0.5,0.5,0.5,0.5,0.5,0.5,1,2,8,0.5
Cc1ccccc1S(=O)(=O)NC(=O)OC[C@H]1CN(c2ccc(N3CCN(c4ccc([N+](=O)[O-])s4)CC3)c(F)c2)C(=O)O1,16,16,16,8,1,0.5,1,> 8,> 16,16
CC(=O)OC[C@H]1CN(c2ccc(N3CCN(c4ccc([N+](=O)[O-])s4)CC3)c(F)c2)C(=O)O1,0.5,0.5,0.5,0.5,1,0.25,1,> 16,> 16,0.5
CC(=O)NC[C@H]1CN(c2ccc(N3CCOCC3)c(F)c2)C(=O)O1 [LINEZOLID],,,,,2,2,,> 4,4,
CN[C@H](CC(C)C)C(=O)N[C@H]1C(=O)N[C@@H](CC(N)=O)C(=O)N[C@H]2C(=O)N[C@H]3C(=O)N[C@H](C(=O)N[C@H](C(=O)O)c4cc(O)cc(O)c4-c4cc3ccc4O)[C@H](O)c3ccc(c(Cl)c3)Oc3cc2cc(c3O[C@@H]2O[C@H](CO)[C@@H](O)[C@H](O)[C@H]2O[C@H]2C[C@](C)(N)[C@H](O)[C@H](C)O2)Oc2ccc(cc2Cl)[C@H]1O [VANCOMYCIN],,,,,> 16,,0.5,> 16,> 64,
